# Experiments:
# GST-Mdm2 RING domain [1] = biological target: GST-Mdm2 RING domain (Homo sapiens, UniProt Q00987); experiment: ATP binding competition assay; conditions: for binding to Mdm2 (displacement of bound γ-32P ATP): Mdm2(400–484), Nebularine: concentration range up to 1 mM
# GST-Mdm2(400–491) = GST-Mdm2(400–491) (Homo sapiens, UniProt Q00987); experiment: Isothermal titration calorimetry; type: binding; conditions: 2 mM ATP titrated into 100 nM GST-Mdm2(400–491), single-site isotherm
# Procedure, shortened: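 GST-Mdm2(400–491) was expressed in E. coli BL21 (16 h induction at 25°C) and purified on glutathione-Sepharose. In assay buffer (100 mM Tris-HCl pH 7.0, 100 mM NaCl, 10 mM MgCl2, 2 mM DTT), 2 mM ATP or GTP was injected into 100 nM protein over twenty injections. Buffer-alone heat of dilution was subtracted, and data were fitted to a single-site isotherm. Four independent measurements were made.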
# GST-Mdm2 RING domain [2] = experiment: ATP binding competition assay; set-up: species or system human; conditions: Mdm2(410–491) with eight lysines mutated to alanine (8 KA, Mdm2-NoLS)
# Chain of GST-Mdm2(400–491) (Q00987 400-491): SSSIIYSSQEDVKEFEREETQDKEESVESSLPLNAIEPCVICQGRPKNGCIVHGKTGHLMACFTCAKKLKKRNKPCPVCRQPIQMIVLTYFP
binding to Mdm2 (displacement of bound γ-32P ATP) (GST-Mdm2 RING domain [1]),Kd (GST-Mdm2(400–491)),Kd (GST-Mdm2 RING domain [2]),"dissociation constant (Kd) (GST-Mdm2 RING domain [1]; GST-Mdm2(400–491), competition of γ-32P ATP)",Structure (SMILES)
completely abrogated the binding,,,,"Nc1ncnc2c1ncn2[C@H]1C[C@H](O)[C@@H](CO)O1 [2′ deooxyadenosine, 2′deoxyadenosine]"
,4 µM,low micromolar range,low micromolar range,"Nc1ncnc2c1ncn2[C@@H]1O[C@H](COP(=O)(O)OP(=O)(O)OP(=O)(O)O)[C@@H](O)[C@H]1O [ATP, adenosine triphosphate]"
did not bind,,,,"Nc1nc(F)nc2c1ncn2[C@@H]1O[C@H](CO)[C@@H](O)[C@@H]1O [F-Ara-A, Fludarabine]"
no binding,,,,OC[C@H]1O[C@@H](n2cnc3cncnc32)[C@H](O)[C@@H]1O [Nebularine]
